This is a sample that favours compounds with a hit; in the whole collection about 2.1% have one here.
ASAP1 inh = ASAP1 ArfGAP inhibition; Q9ULH1; ASAP1-stimulated ARF1 GTP hydrolysis, GDP FP detection; inhibition, % at 16.5 µM; 0.19% of 360,000 active; in the data active = inhibition above about 25%;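 also: 0% = vehicle with enzyme and substrate and 100% = no enzyme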
ARFGAP1 inh = inhibits rat ARF GTPase activating protein 1; AID 651572; 0.26% of 360,000 active; Arfgap1-stimulated ARF1 GTP hydrolysis, GDP FP detection; inhibition, % at 16.5 µM;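 active = inhibition above a per-plate limit, mean inhibition of low control wells plus 3 SD, cut at about 25% in these data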;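 also: 0% = DMSO wells with enzyme and 100% = wells lacking Arfgap1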
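system = rat Arfgap1 catalytic domain, aa 1-136 | technique = FP, GDP Alexa 633 tracer displaced from anti-GDP antibody, 620/688 nm | compound = one concentration, 16.5 µM, DMSO 1.26% | medium = HEPES-based buffer, pH 7.5 | timing = compound-enzyme preincubation 20 min, reaction 120 min, detection 60 min, 25 °C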
A3G deaminase = APOBEC3G (human) deaminase inhibition; Q9HC16; recombinant A3G, ssDNA deamination FAM/TAMRA fluorescence; inhibition, % at 20 µM; 0.28% of 330,000 active;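 active = inhibition of at least 40% at 20 µM, with no more than 30% in the related APOBEC3A deaminase screen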;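 also: plate controls were DMSO wells with A3G for no effect and wells lacking A3G enzyme for full effect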
Target sequence (Q9HC16 whole entry, looked up): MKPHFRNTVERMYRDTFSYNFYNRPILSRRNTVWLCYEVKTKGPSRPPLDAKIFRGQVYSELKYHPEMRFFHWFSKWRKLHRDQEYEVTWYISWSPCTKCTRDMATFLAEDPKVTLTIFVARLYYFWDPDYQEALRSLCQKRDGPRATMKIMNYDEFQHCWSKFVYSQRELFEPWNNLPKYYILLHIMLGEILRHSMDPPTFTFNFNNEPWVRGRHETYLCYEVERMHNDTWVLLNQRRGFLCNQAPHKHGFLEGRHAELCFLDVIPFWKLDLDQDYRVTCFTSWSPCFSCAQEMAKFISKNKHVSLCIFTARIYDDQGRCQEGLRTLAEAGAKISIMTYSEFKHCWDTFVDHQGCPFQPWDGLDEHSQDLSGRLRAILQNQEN
Mot1-301 SUMO = blocks SUMOylation pathway, rescuing yeast Mot1-301 growth; S. cerevisiae Mot1-301 growth rescue, ATP luminescence, 38.5C; percent above DMSO median, 100 means doubled; growth rescue, % at 18.8 µM; 1% of 320,000 active; AID 2716;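 active = every valid replicate shows activation above 250% relative to neutral control wells; inactive = the rest, any valid replicate at or below 250%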;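 also: OY570 slx delta 5 strain wells were the positive control but not used for scaling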
APOBEC3A inh = blocks human APOBEC3A ssDNA deamination; recombinant A3A, FAM/TAMRA ssDNA deamination fluorescence; 0.41% of 330,000 active; AID 493011; inhibition, % at 20 µM;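 active = at least 40% inhibition at 20 µM here, with at most 30% in a related deaminase screen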;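 also: plate controls were A3A with DMSO for no effect and wells lacking A3A enzyme for full effect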
Statin myotox sup = suppressors of simvastatin-induced myotoxicity in C2C12 myotubes. ATP luminescence, 48 h; scaled: DMSO 0, geranylgeraniol control 100. rescue of ATP level, % at 7.49 µM. 0.78% of 330,000 active;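 active = mean ATP rescue above about 67%, or every replicate alone reaching that limit, limit read from the data, passing the limit was not always enough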;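 also: myotubes were challenged with 10 µM simvastatin during compound exposure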
Numbers without * were called inactive; x = no result shown.

SMILES	ASAP1 inh	ARFGAP1 inh	A3G deaminase	Mot1-301 SUMO	APOBEC3A inh	Statin myotox sup
C[C@H]1CN([C@@H](C)CO)C(=O)Cc2cc(NC(=O)CCCCCC(=O)Nc3ccccc3N)ccc2O[C@@H]1CN(C)Cc1ccc(Cl)c(Cl)c1	x	x	x	x	x	124.0*
N#Cc1c(SCC(=O)Nc2nccs2)sc2c(O)cc(=O)[nH]c12	3.4	-6.5	64.7	6.7	77.6	10.4
CC1(C)CC(C(=O)Nc2nccs2)CCO1 (stereo not given)	8.8	13.8	0.1	-9.0	0.8	120.9*
COc1ccc(-n2nc3cc(C)c(N)c(Br)c3n2)cc1	5.9	7.3	3.0	2.5	-0.8	129.0*
C[C@@H]1CN([C@H](C)CO)S(=O)(=O)c2ccc(C#CC3CC3)cc2O[C@@H]1CN(C)C(=O)c1ccccn1	x	x	x	x	x	0.6
CCC(=O)N1CCc2cc(S(=O)(=O)NCCCN3CCN(Cc4ccccc4)CC3)ccc21	-2.2	-9.0	-3.5	103.5	-1.8	156.2*
Oc1ccc(C(=S)N2CCN(Cc3ccccc3)CC2)cc1	2.8	7.2	39.2	-9.1	5.2	13.2
Cc1ccc(-c2noc(CCC(=O)NCC3CCN(Cc4cccc(C)c4)CC3)n2)cc1	6.0	6.1	-8.4	2.2	1.8	86.9*
COc1ccc(S(=O)(=O)Nc2ccc3c(c2)CC(=O)N([C@@H](C)CO)C[C@@H](C)[C@H](CN(C)Cc2ccc(Oc4ccccc4)cc2)O3)cc1	x	x	x	x	x	97.5*
CCC(=O)N1CCc2cc(S(=O)(=O)CCC(=O)N3CCc4ccccc4C3)ccc21	x	x	-0.4	94.4	5.6	76.3*
CN(C)c1ncnc2c1nnn2C1OC(CO)C(O)C1O (stereo not given)	12.3	-16.5	x	x	x	-4.0
CSc1cccc(CN2CCCC(CO)(Cc3cccc(Cl)c3)C2)c1 (stereo not given)	8.7	2.6	-3.8	-7.2	1.7	x
Clc1ccc2nc(SCc3nnc(-c4ccccc4)o3)[nH]c2c1	-0.5	0.1	-7.1	649.8*	-4.0	-8.1
O=C(Nc1ccc2oc(-c3ccncc3)nc2c1)c1ccc([N+](=O)[O-])o1	-2.7	19.4	0.5	-3.3	4.7	145.5*
COc1cc(C(=O)Oc2cccc(C)c2)cc(OC)c1OC	-9.6	-5.3	0.4	55.5	2.4	116.6*
Cc1ccccc1N1CCN(C2CCCN(C(=O)CCC(=O)N(C)C)C2)CC1 (stereo not given)	4.0	4.9	21.3	293.9*	-7.1	-0.1
Cc1cc(C(F)(F)F)nn1CC(=O)NCc1ccco1	-4.4	-4.8	-1.6	-9.5	3.2	3.0
CCOc1ccc(-c2noc(CCC(=O)NC)n2)cc1OCC	1.8	-6.0	-6.1	-11.1	-4.7	95.4*
COc1cc(-c2nc3ccc4ccccc4c3c3c2CCC3)cc(OC)c1OC	-11.7	-6.8	1.3	-4.9	5.7	93.6*
CCOc1ccc(-c2nc(CSCC(=O)NC3CC3)c(C)o2)cc1	x	x	-4.2	-27.1	-4.6	6.3
Cc1ccc(S(=O)(=O)Nc2ccc3c(c2)CC(=O)N([C@@H](C)CO)C[C@H](C)[C@@H](CN(C)Cc2ccc(-c4ccccc4)cc2)O3)cc1	x	x	x	x	x	128.6*
CO[C@H]1CN(C)C(=O)c2ccc(NC(=O)NC(C)C)cc2OC[C@@H](C)N(C(=O)CN(C)C)C[C@@H]1C	x	x	x	x	x	27.8
c1ccc(CN2C3=NCCCN3c3ccccc32)cc1	13.4	1.7	-7.9	-6.3	-0.2	78.7*
O=C(c1ccc(O)cc1)c1ccc(C(=O)c2ccc(O)cc2)cc1	2.4	8.8	-4.6	37.6	-0.4	x
CC(C)c1onc(C(=O)NCCc2ccccc2)c1[N+](=O)[O-]	8.4	7.7	0.4	108.0	8.5	x
CCNc1nc(OC)nc(SCC(N)=O)n1	6.9	6.5	-6.0	2.1	0.3	69.1*
COc1ccc(-c2cc(-c3cc(OC)ccc3O)[nH]n2)cc1	5.1	17.6	-3.1	1.9	-2.8	-3.2
O=C(/C=C/c1ccccc1Cl)NCCc1ccccc1	x	x	-7.0	6.4	-3.5	-48.8
COc1ccc(S(=O)(=O)N(Cc2cccs2)C2CCCC2)cc1	-0.7	0.3	5.7	-8.5	-1.1	106.0*

Assay outcomes: PubChem, several laboratories
